Results collected from several papers.
Lines come from different studies, so protocols differ.
CYP2D6: Cytochrome P450 2D6 (CYP2D6, Homo sapiens, UniProt P10635)

Structure (SMILES)	target or system	assay	system	conditions	measurement	value
Cc1ccc(C(CS(=O)(=O)c2ccccc2)=NN=C2N=C(c3ccc(Br)cc3)CS2)cc1	WM 266-4	cell growth or viability, MTT		1.6 µg, 48 h	viability	55.1%
Nc1nc(N)c2nc(C(=O)NCc3ccccc3)cnc2n1	CYP2D6	enzyme activity, inhibitor, luciferase		10 µM	inhibition	105%
CCn1c(=O)c(-c2cc(NC(=O)Nc3ccccc3)c(F)cc2Br)cc2cnc(NC)cc21			beagle dog, plasma	oral, 5 mg/kg, single dose	AUC(0-inf)	4030 ng·h/mL
Cc1nc(-c2cnc(NC(C)C)n(C)c2=O)ccc1Oc1ccnc(-c2cnn(C)c2)c1			male beagle dog, plasma	oral, 10 mg/kg	AUC(0-t)	19500 ng·h/mL
CC(C)(C)c1nc(-c2cccc(NS(=O)(=O)c3c(F)cccc3F)c2F)c(-c2ccnc(N)n2)s1	WM 266-4	cell growth or viability, MTT		1.6 µg, 48 h	viability	64.6%
CC[C@@H]1CN(C(=O)NCC(F)(F)F)C[C@@H]1c1cnc2cnc3[nH]ccc3n12			beagle dog, plasma	oral, 1 mg/kg, single dose	AUC(0-inf)	582 ng·h/mL
COc1cc2c3c(n(CCCN4CCOCC4)c(=O)c2cc1OC)-c1cc2c(cc1C3=O)OCO2			male beagle dog, plasma	intravenous, 10 mg/m², infusion	AUC(0-inf)	383 ng·h/mL
Cc1ccc(C(CS(=O)(=O)c2ccccc2)=NNC2=NC(=O)C(=NNc3ccc([N+](=O)[O-])cc3)S2)cc1	WM 266-4	cell growth or viability, MTT		1.6 µg, 48 h	viability	50.5%
COCCc1ccc(OCC(O)CNC(C)C)cc1 (stereo not drawn)	CYP2D6		human, plasma	oral, 100 mg, single dose, healthy volunteers	AUC(0-t)	758 ng·h/mL
COC(=O)C1CCN(C(=O)c2ccc(N(CCCO)Cc3cnc4nc(N)nc(N)c4n3)cc2)CC1	CYP2D6	enzyme activity, inhibitor, luciferase		10 µM	inhibition	-27.1%
C[C@@H]1CCC[C@H](n2cnc(-c3cc(Cl)ccc3-n3cc(Cl)nn3)cc2=O)c2cc(ccn2)-c2c(cnn2C(F)F)NC1=O			male rabbit, plasma	intravenous, 0.8 mg/kg	Vd	1.4 L/kg
NC(=S)NN=C(CS(=O)(=O)c1ccccc1)c1ccc(F)cc1	WM 266-4	cell growth or viability, MTT		1.6 µg, 48 h	viability	48.6%
